# Results pooled from the literature.
# Each line is one published result; the experiments were not run side by side.
# Effect on: metabolic stability
Compound,host,sample,concentration,pH,quantity,value
CONC(=O)N1CCC[C@H](C(=O)NCc2nc(-c3ccccc3)cs2)C1,male Sprague-Dawley rat,liver microsomes,0.5 µM,,microsomal CLint,18 µL/min/mg
CCN(c1ccc(C)cc1)c1ccc(NC(=O)CN(C)c2ccccc2N2CCCC2=O)cn1,rat,hepatocytes,,,hepatocyte CLint,> 92 µL/min/10⁶ cells
N#Cc1ccc(C[C@H](Nc2nnc(-c3ccc(Br)cc3)s2)C(=O)N2CCc3ccccc32)cc1,rat,liver microsomes,10 µM,pH 7.4,microsomal CLint,46.2 µL/min/mg
Cc1ccc(Nc2cnnc3ccc(-c4ccc(N5CCN(C)CC5)cc4)cc23)cn1,rat,hepatocytes,,,hepatocyte CLint,15 µL/min/10⁶ cells
O=C(NCc1nc(-c2ccc(C(F)(F)F)cc2)cs1)[C@H]1CCCN(C(=O)COCCN2CCCC2)C1,male Sprague-Dawley rat,liver microsomes,0.5 µM,,microsomal CLint,34 µL/min/mg
Cc1ccc(Oc2ccc(NC(=O)COc3ccccc3N3CCCC3=O)cc2)cc1,rat,hepatocytes,,,hepatocyte CLint,68 µL/min/10⁶ cells
Cc1cc(S(=O)(=O)NC2CC(N3CCN(CC4CCN(c5cccc6c5n(C)c(=O)n6C5CCC(=O)NC5=O)CC4)CC3)C2)ccc1Nc1ncc(C(F)(F)F)c(N2CCC[C@](C)(O)C2)n1 (stereo partly shown),rat,liver microsomes,1 µM,,scaled CLint,< 21 mL/min/kg
Cc1ccc(N(C)c2ccc(NC(=O)CN(C)c3ccccc3N3CCCC3=O)cc2)cc1,rat,hepatocytes,,,hepatocyte CLint,> 92 µL/min/10⁶ cells
Cc1ccc(-c2csc(CNC(=O)[C@H]3CCCN(C(=O)COCCF)[C@H]3C)n2)cn1,male Sprague-Dawley rat,liver microsomes,0.5 µM,,microsomal CLint,31 µL/min/mg
Cc1cc(S(=O)(=O)N[C@H]2CC[C@H](N3CCN(CC4CCN(c5cccc6c5n(C)c(=O)n6C5CCC(=O)NC5=O)CC4)CC3)CC2)ccc1Nc1ncc(C(F)(F)F)c(N2CCC[C@](C)(O)C2)n1 (stereo partly shown),rat,liver microsomes,1 µM,,scaled CLint,< 21 mL/min/kg
COCC(=O)N1CCC[C@H](C(=O)NCc2nc(-c3ccccc3)cs2)C1,male Sprague-Dawley rat,liver microsomes,0.5 µM,,microsomal CLint,19 µL/min/mg
Cc1cc(S(=O)(=O)N[C@H]2CC[C@H](CN3CCN(c4ccc(NC5CCC(=O)NC5=O)cc4F)CC3)CC2)ccc1Nc1ncc(C(F)(F)F)c(N2CCC[C@](C)(O)C2)n1 (stereo partly shown),rat,liver microsomes,1 µM,,scaled CLint,< 21 mL/min/kg
COc1cc(NC(=O)Cn2cc(Cl)c3ccc(-c4cnn(C)c4)cc32)cc(OC)c1OC,rat,hepatocytes,,,hepatocyte CLint,< 1 µL/min/10⁶ cells
Cc1cc(S(=O)(=O)NC2CC(N3CCN(CC4CCN(c5ccc(NC6CCC(=O)NC6=O)cc5C)CC4)CC3)C2)ccc1Nc1ncc(C(F)(F)F)c(N2CCC[C@](C)(O)C2)n1 (stereo partly shown),rat,liver microsomes,1 µM,,scaled CLint,< 21 mL/min/kg
CCOCC(=O)N1CCC[C@H](C(=O)NCc2nc(-c3ccc(C#N)nc3)cs2)C1,male Sprague-Dawley rat,liver microsomes,0.5 µM,,scaled CLint,19 mL/min/kg
CNS(=O)(=O)c1ccc(Nc2ncc(C(F)(F)F)c([C@H]3CC[C@](C)(O)CC3)n2)c(C)c1,rat,liver microsomes,1 µM,,scaled CLint,30 mL/min/kg
N#Cc1ccc(C[C@H](Nc2ncc(-c3ccc(F)cc3)o2)C(=O)N2CCc3ccccc32)cc1,rat,liver microsomes,10 µM,pH 7.4,microsomal CLint,16.1 µL/min/mg
NCCOCC(=O)N1CCC[C@H](C(=O)NCc2nc(-c3ccc(C(F)(F)F)cc3)cs2)C1,male Sprague-Dawley rat,liver microsomes,0.5 µM,,scaled CLint,< 5.6 mL/min/kg
Cc1cc(S(=O)(=O)N[C@H]2C[C@H](CN3CCN(c4ccc(C5CCC(=O)NC5=O)c(Cl)c4)CC3)C2)ccc1Nc1ncc(C(F)(F)F)c(N2CCC[C@](C)(O)C2)n1 (stereo partly shown),rat,liver microsomes,1 µM,,scaled CLint,36 mL/min/kg
